Data as given in ChEMBL document CHEMBL5033991, “Targeting the FtsZ Allosteric Binding Site with a Novel Fluorescence Polarization Screen, Cytological and Structural Approaches for Antibacterial Discovery” (J Med Chem, 2021).
Converted amounts (≈) assume the structure as drawn. The source made the active and inactive calls. The calls are words filed in the database; no cut-off is given here.

Experiments:
[1] = tested on: Staphylococcus epidermidis; test: Antimicrobial activity against Staphylococcus epidermidis assessed as inhibition of bacterial growth by CLSI based broth macrodilution method; format: functional
Procedure, shortened: (§1)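 Cells grown in cation-adjusted Mueller–Hinton broth at 37 °C to A600 0.1–0.2, then exposed to compound or DMSO vehicle. MIC by broth macrodilution as the lowest concentration inhibiting growth.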

[2] = tested on: Staphylococcus haemolyticus; test: Antimicrobial activity against Staphylococcus haemolyticus assessed as inhibition of bacterial growth by CLSI based broth macrodilution method; format: functional; procedure, shortened: as §1
[3] = biological target: T1, Cell division protein FtsZ (Bacillus subtilis) (UniProt A5Z1V5); test: Binding affinity to Bacillus subtilis FtsZ polymer assessed as dissociation constant by fluorescence anisotropy analysis
T1 sequence (whole entry): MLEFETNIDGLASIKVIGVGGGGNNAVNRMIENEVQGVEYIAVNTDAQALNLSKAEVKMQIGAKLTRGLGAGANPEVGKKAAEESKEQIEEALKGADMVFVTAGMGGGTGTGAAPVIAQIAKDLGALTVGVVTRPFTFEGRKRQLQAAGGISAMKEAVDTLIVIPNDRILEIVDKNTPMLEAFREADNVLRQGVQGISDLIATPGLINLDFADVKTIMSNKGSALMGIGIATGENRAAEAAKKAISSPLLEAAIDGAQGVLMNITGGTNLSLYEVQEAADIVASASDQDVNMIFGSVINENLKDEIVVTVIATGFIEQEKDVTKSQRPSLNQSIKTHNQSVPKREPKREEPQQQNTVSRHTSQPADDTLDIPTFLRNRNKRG

[4] = biological target: T2, Cell division protein FtsZ (Bacillus subtilis, UniProt A5Z1V5); test: Displacement of free fluorescent probe from inter domain cleft of stabilized Bacillus subtilis FtsZ assessed as dissociation constant in presence of GMPCPP by fluorescence anisotropy analysis
T2 sequence (A5Z1V5 whole entry): T1 sequence (whole entry)
Procedure, shortened: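 BsFtsZ polymers assembled in HEPES buffer pH 6.8 with 10 mM MgCl2 and GMPCPP, cross-linked with 0.15% glutaraldehyde, quenched with NaBH4. Competitor titrated into 7–8 μM polymers plus (S)-2 (3 μM) or 2–3 μM polymers plus (R)-5 (3 μM), 0.1 mM GMPCPP, 25 °C. Initial probe bound fraction 0.4–0.5; KD numerically fitted by competition model; mean ± SEM.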

[5] = biological target: T1, Cell division protein FtsZ (Bacillus subtilis); test: Competitive binding affinity to Bacillus subtilis FtsZ at 10 uM in presence of PC190723 by fluorescence anisotropy analysis
Procedure, shortened: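 Probe (10 μM) in buffer mixed with unassembled BsFtsZ (10 μM), then GMPCPP (0.1 mM). Polymerization started with MgCl2 (10 mM), anisotropy read 5–10 min later. PC190723 (10 μM) then added to displace probe, with anisotropy read 5 min after. Measured at 25 °C in an L-format spectrofluorometer at each probe's excitation/emission maxima.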

[6] = tested on: Bacillus subtilis; test: Antimicrobial activity against Bacillus subtilis 168 assessed as inhibition of cell division incubated for 1.5 hrs by phase contrast microscopic analysis; format: functional
Procedure, shortened: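 B. subtilis 168 grown in cation-adjusted Mueller–Hinton broth at 37 °C to A600 0.1–0.2, then incubated with compound or DMSO vehicle. Cells observed by microscopy and cell lengths measured; division inhibition expressed as minimal division inhibitory concentration.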

[7] = biological target: T1, Cell division protein FtsZ (Bacillus subtilis); test: Binding affinity to Bacillus subtilis FtsZ assessed as decrease in fluorescence anisotropy values at 20 to 200 uM by fluorescence anisotropy analysis; settings: dose 20-200 µM
Procedure, shortened: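 Screen: probe (S)-2 (3 μM) with glutaraldehyde-cross-linked BsFtsZ-GMPCPP polymers (8 μM binding sites), each compound at 20 and 200 μM; raw anisotropy compared with partially bound probe, free probe and DMSO vehicle controls (2%, 4%). Hits checked for total intensity changes and with replicates lacking FtsZ.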

[8] = tested on: Bacillus subtilis; test: Inhibition of Bacillus subtilis cell division assessed as induction of filamentous phenotype at 25 to 100 uM incubated for 1.5 hrs by fluorescence microscopic analysis; format: functional, organism-based; settings: dose 25-100 µM
Procedure, shortened: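 B. subtilis grown in cation-adjusted Mueller–Hinton broth to A600 0.1–0.2, then treated 1.5 h with fluorescent benzamide probe. Cells imaged by fluorescence microscopy using the probe's own fluorescence; filamentous phenotype scored as division inhibition.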

[9] = tested on: IMR-90; test: Cytotoxicity against human IMR-90 cells assessed as reduction in cell viability at MIC measured after 48 hrs by MTT assay; format: cell-based; settings: imr-90, 48 h
[10] = tested on: Bacillus subtilis; test: Inhibition of Bacillus subtilis 168 cell division at 0.75 mM measured after 3 hrs by phase-contrast microscopic analysis; format: functional, organism-based
Procedure, shortened: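 B. subtilis 168 grown in CAMHB at 37 °C to A600 0.1–0.2, exposed 3 h to compound or DMSO; cell lengths measured from phase-contrast images (n ≥ 30 cells).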

[11] = biological target: T1, Cell division protein FtsZ (Bacillus subtilis); test: Inhibition of GFP-tagged FtsZ in Bacillus subtilis SU570 assessed as induction of irregular shaped z-ring formation at 0.2 uM incubated for 1.5 hrs; settings: dose 200.0 µM, in the assay text read “0.2 mM” for “0.2 uM”
Procedure, shortened: (§2)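 B. subtilis SU570 expressing FtsZ-GFP grown in cation-adjusted Mueller–Hinton broth at 30 °C to A600 0.1–0.2, then grown 1.5 h with compound or DMSO vehicle. FtsZ-GFP localization (Z-rings, foci) assessed by fluorescence microscopy.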

[12] = biological target: T1, Cell division protein FtsZ (Bacillus subtilis); test: Inhibition of GFP-tagged FtsZ in Bacillus subtilis SU570 assessed as delocalization into punctate foci at 0.2 uM incubated for 1.5 hrs; settings: dose 200.0 µM, in the assay text read “0.2 mM” for “0.2 uM”; procedure, shortened: as §2
[13] = biological target: T1, Cell division protein FtsZ (Bacillus subtilis); test: Induction of Bacillus subtilis FtsZ polymerization at 0.1 mM measured after 5 to 10 mins by fluorescence anisotropy analysis; settings: time 5-10 min

CCCC(COc1ccc(F)c(C(N)=O)c1F)Nc1cccc(C(F)(F)F)c1 (racemic)
MIC [1]: 50 µM (≈ 20.1 µg/mL) | MIC [2]: 50 µM (≈ 20.1 µg/mL)

NC(=O)c1c(F)ccc(OCc2nc3cc(Cl)cnc3s2)c1F
Activity [3]: < 0.1 µM | Kd [4]: < 100 nM

CCCCCCCCC(CNc1ccc([N+](=O)[O-])c2nonc12)Oc1ccc(F)c(C(N)=O)c1F (centres undefined)
Activity [5]: inactive

NC(c1cccc(OCc2cccc(Cl)c2)c1)C(F)(F)F (centres undefined)
MIC [6]: 250 µM (≈ 78.9 µg/mL)

Clc1cccc(COc2cccc(-c3ncc[nH]3)c2)c1
MIC [6]: 50 µM (≈ 14.2 µg/mL)

O=C(O)CCN(Cc1ccccc1)Cc1cccc(Sc2ccccc2)c1
Activity [7]: inactive

O=C(Oc1cc(OC(=O)c2cc(O)cc(O)c2)c2ccccc2c1)c1ccc(O)c(O)c1
Activity [7]: Active

NC(=O)c1cccc(NCc2cccc(Cl)c2)c1
Activity [7]: inactive

CC1=CC(=O)c2c(O)cccc2C1=O
Activity [7]: inactive

CN(Cc1cccc(Cl)c1)c1ccc(C(N)=O)cc1
Activity [7]: inactive

CCC[C@H](COc1ccc(F)c(C(N)=O)c1F)Nc1ccc([N+](=O)[O-])c2nonc12
inhibition [8]: Active

CCC[C@@H](CNc1ccc([N+](=O)[O-])c2nonc12)Oc1ccc(F)c(C(N)=O)c1F
inhibition [8]: Active

NC(=O)c1c(F)ccc(OCc2cccc(C(F)(F)F)c2)c1F
Activity [9]: Non-Toxic

NC(=O)c1c(F)ccc(OCCNc2cccc(C(F)(F)F)c2)c1F
Activity [9]: Non-Toxic

NC(=O)c1c(F)ccc(OCc2cccc(Cl)c2)c1F
Activity [9]: Non-Toxic

FC(F)(F)c1cccc(COc2cccc(-c3ncc[nH]3)c2)c1
MIC [6]: 50 µM (≈ 15.9 µg/mL)

Oc1ccc(/C=C/c2cc(O)cc(O)c2)cc1
Activity [7]: inactive

CCCCCC(CNc1ccc([N+](=O)[O-])c2nonc12)Oc1ccc(F)c(C(N)=O)c1F (centres undefined)
Activity [5]: inactive

CCC[C@H](CNc1ccc([N+](=O)[O-])c2nonc12)Oc1ccc(F)c(C(N)=O)c1F
inhibition [8]: inactive

CN(Cc1cccc(Cl)c1)c1cccc(C(N)=O)c1
inhibition [10]: Active | inhibition [11]: Active | inhibition [12]: Active | Activity [7]: inactive

O=C(O)C(=O)c1cn(Cc2ccccc2)c2ccc(-c3ccc(OC(F)(F)F)cc3)cc12
Activity [7]: inactive

NC(=O)c1ccc(NCc2cccc(Cl)c2)cc1
Activity [7]: inactive

CCCC(COc1ccc(F)c(C(N)=O)c1F)Nc1ccc([N+](=O)[O-])c2nonc12 (centres undefined)
Activity [5]: Active

CCCC(CNc1ccc([N+](=O)[O-])c2nonc12)Oc1ccc(F)c(C(N)=O)c1F (centres undefined)
Activity [5]: Active

CCC[C@@H](COc1ccc(F)c(C(N)=O)c1F)Nc1ccc([N+](=O)[O-])c2nonc12
inhibition [8]: Active

NC(=O)c1c(F)ccc(OCCNc2ccc([N+](=O)[O-])c3nonc23)c1F
Activity [5]: Active

Nc1nc2c(ncn2[C@@H]2O[C@H](CO[P@@](=O)(O)C[P@@](=O)(O)OP(=O)(O)O)[C@@H](O)[C@H]2O)c(=O)[nH]1
Activity [13]: Active

CCN(CC)CCNc1nc(/C=C/c2ccc(Cl)cc2)nc2cc3ccccc3cc12
Activity [7]: inactive

CCC[C@H](COc1ccc(F)c(C(N)=O)c1F)Nc1cccc(C(F)(F)F)c1
Activity [9]: Non-Toxic
